DNMT1 block = inhibitors of human DNMT1. P26358. DNMT1 molecular beacon, Hinp1I cleavage, fluorescence. inhibition (reported as % activation of signal), % at 10 µM. 360,000 tested, 0.83% active. AID 588458; in the data active means inhibition above about 50%
HKDC1 inhibitor = HKDC1 (human) hexokinase inhibition | 340,000 tested, 0.16% active | inhibition, % at 20 µM | recombinant HKDC1, G6PDH/diaphorase resazurin coupled fluorescence | Q2TB90;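 active means inhibition above about 35% when tested at 20 µM, limit read from the data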
Target sequence (Q2TB90 whole entry, looked up): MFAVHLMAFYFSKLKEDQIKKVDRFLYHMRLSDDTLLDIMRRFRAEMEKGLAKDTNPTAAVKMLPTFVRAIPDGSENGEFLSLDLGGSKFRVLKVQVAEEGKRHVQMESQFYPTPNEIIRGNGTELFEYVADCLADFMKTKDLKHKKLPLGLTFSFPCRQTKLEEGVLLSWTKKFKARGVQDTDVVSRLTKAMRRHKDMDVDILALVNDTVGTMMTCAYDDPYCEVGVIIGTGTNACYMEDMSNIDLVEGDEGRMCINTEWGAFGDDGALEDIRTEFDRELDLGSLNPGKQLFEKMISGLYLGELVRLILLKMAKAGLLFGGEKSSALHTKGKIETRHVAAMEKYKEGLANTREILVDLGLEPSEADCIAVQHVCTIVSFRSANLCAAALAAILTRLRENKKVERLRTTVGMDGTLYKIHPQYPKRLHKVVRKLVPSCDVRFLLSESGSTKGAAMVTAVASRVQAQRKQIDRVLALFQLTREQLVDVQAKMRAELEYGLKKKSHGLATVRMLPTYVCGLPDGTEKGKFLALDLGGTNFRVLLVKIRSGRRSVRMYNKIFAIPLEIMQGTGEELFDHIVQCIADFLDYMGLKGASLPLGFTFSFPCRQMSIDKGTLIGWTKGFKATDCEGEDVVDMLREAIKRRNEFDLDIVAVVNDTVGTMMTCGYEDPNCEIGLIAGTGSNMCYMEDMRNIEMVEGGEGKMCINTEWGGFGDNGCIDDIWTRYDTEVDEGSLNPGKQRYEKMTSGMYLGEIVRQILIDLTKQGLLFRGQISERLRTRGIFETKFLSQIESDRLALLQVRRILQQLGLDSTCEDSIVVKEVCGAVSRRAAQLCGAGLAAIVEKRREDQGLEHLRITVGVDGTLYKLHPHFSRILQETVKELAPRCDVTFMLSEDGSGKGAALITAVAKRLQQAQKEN
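Material: recombinant HKDC1 hexokinase; Amount: HKDC1 at 5 µg/mL; Medium: Tris pH 8.0 buffer with MgCl2, Tween-20, BSA, BME; Schedule: 90 min reaction incubation at room temperature, dark; Technique: coupled resazurin fluorescence, excitation 525 nm, emission 613 nm.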
STEP block = inhibitors of human striatal-enriched phosphatase STEP; 360,000 tested, 0.25% active; recombinant STEP, OMFP fluorogenic substrate, fluorescence; inhibition, % at 20 µM; P54829; AID 588621;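 active means inhibition at 20 µM, scaled per plate between control wells, above about 37%, limit read from the data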
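material = STEP tyrosine phosphatase | reagent = fluorogenic phosphatase substrate OMFP at 25 µM final | doses = single compound dose of 20 µM, 1% DMSO final | schedule = 20 min reaction, room temperature, in the dark | measured by = fluorescence, 480/540 nm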
Scp-1 inhibitor = Scp-1 (human) phosphatase inhibition; inhibition, % at 20 µM; Recombinant Scp1, phosphopeptide, malachite green phosphate absorbance; 340,000 tested, 0.88% active; Q9GZU7; AID 493091;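 active means inhibition above about 50% at 20 µM, limit read from the data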
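Test system: SCP-1 phosphatase catalytic domain, residues 76-261; measured by: colorimetric phosphate reagent with accelerator and stabiliser, absorbance at 630 nm; timing: enzyme reaction 45 min at room temperature, colour 5 min, stabilisation 30 min; also added: Phosphorylated 17-residue peptide substrate; compound dosing: one concentration, 20 µM, with 1.0% DMSO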
SUMO1 PPI mod = alters human SUMO1 binding to SIM partners. SUMO1 binding to a labelled peptide, TR-FRET, 1 h. inhibition, % at 20 µM. 360,000 tested, 0.33% active. AID 602429; in the data active means inhibition above about 37%
LMPTP block = LMPTP (human) inhibition; P24666; recombinant LMPTP-A, OMFP fluorogenic substrate, fluorescence intensity; inhibition, % at 20 µM; 360,000 tested, 0.22% active;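 active means compounds that cut the enzyme signal by at least half of the control window in the single-dose screen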
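Assay system: LMPTP-A, protein tyrosine phosphatase of low molecular weight / Medium: pH 6.0 Bis-Tris buffer with DTT and Triton X-100 / Schedule: 50 min enzyme reaction at room temperature, protected from light / Measured by: endpoint fluorescence intensity from OMFP dephosphorylation / Read-out basis: % inhibition relative to no-enzyme and uninhibited control wells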
Scp1 confirm = Scp-1 (human) inhibition, single-dose confirmed; shares compounds with Scp-1 inhibitor; recombinant SCP-1 catalytic domain, phosphate release, malachite green absorbance; inhibition, % at 20 µM; 2,500 tested, 61% active; AID 540281
MG interference = counter-screen for Scp-1 inhibitors: colorimetric interference; shares compounds with Scp-1 inhibitor; Colorimetric interference counterscreen, malachite green absorbance 630 nm; apparent inhibition (interference), % at 20 µM; 2,500 tested, under 10 active;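 further: compounds added after enzyme reaction finished so only phosphate colour detection is probed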
Scp1 DSF = binds human Scp-1, shifting its melting temperature; shares compounds with Scp-1 inhibitor; Recombinant SCP1, Sypro Orange thermal shift Tm; thermal shift relative to vanadate control, % at 40 µM; 1,500 tested, 25% active;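 active means substances whose mean melting-temperature shift, as a percentage of the reference inhibitor's shift, reaches about 5.3%, limit read from the data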
Numbers stand for hits; n = inactive; x = no result given. A selection: hits, their analogues and other compounds. The true share with any hit is near 1.8%.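 How the source made its calls, unless noted: active means inhibition of at least 30% at 20 µM; inactive means the rest.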

SMILES	DNMT1 block	HKDC1 inhibitor	STEP block	Scp-1 inhibitor	SUMO1 PPI mod	LMPTP block	Scp1 confirm	MG interference	others
CCN(CC)CCN1C(=O)C(=O)/C(=C(/O)c2c(C)[nH]c(C(=O)OC)c2C)C1c1ccc(C)o1 (stereo not drawn)	n	n	n	n	n	n	x	x
O=C(NCc1ccco1)C1CCN(C(=O)c2ccc([N+](=O)[O-])cc2)CC1	n	n	n	n	n	n	x	x
Cc1ccnc(NS(=O)(=O)c2ccc(NC(=O)CSc3nc(-c4ccccc4)cc(=O)[nH]3)cc2)n1	n	n	n	n	n	n	x	x
CSCCC(N=CC1=C(O)CC(C)(C)CC1=O)C(=O)O (stereo not drawn)	n	n	n	73.0	n	n	n	n
Cc1ccc(OCC(=O)Nc2ccc(CN3CCOCC3)cc2)cc1	n	n	n	69.9	n	n	n	n
CCCCc1nnc(NC(=O)c2ccc(OCc3c(C)noc3C)cc2)s1	n	n	n	n	n	n	x	x
CCNC(=O)C1CCCN(Cc2ccc(C(=O)OCC)cc2)CC1 (stereo not drawn)	n	x	n	x	n	n	x	x
CC1CC(CC(=O)Nc2nc(-c3ccccc3)cs2)C(=O)O1 (stereo not drawn)	n	n	n	n	n	n	n	n
COc1ccc(C(C)=O)cc1CSc1nc2cc(C(=O)O)ccc2c(=O)n1Cc1ccccc1	n	n	n	51	n	n	n	n
OCOCCCn1c(C2CCCN2c2nc(-c3ccc(F)cc3)cs2)nc2cc(Cl)c(N3CCCCC3)cc21 (stereo not drawn)	n	n	n	n	n	n	x	x
CCn1cc(C(=O)O)c(=O)c2cc(F)c(N3CCN(C)CC3)cc21	n	n	n	n	n	n	x	x
Cc1ccc2nccc(C(=O)N3CCCC(N4CCN(c5ccc(F)cc5)CC4)C3)c2c1 (stereo not drawn)	n	n	n	n	n	n	x	x
Cc1ccc(S(=O)(=O)CCC(=O)OCC(=O)N2CCc3ccccc32)cc1	n	n	n	59.8	n	n	n	n
CC1CCCN(C(=O)Cc2cccc3ccccc23)C1 (stereo not drawn)	n	n	n	n	n	n	x	x
O=C(NC(=S)Nc1ccccc1OC(F)F)c1ccc2c(c1)OCO2	n	n	n	n	n	n	x	x
O=C(O)/C=C/C(=O)Nc1ccc(NC(=O)c2ccccc2)c(Cl)c1	n	n	n	72.9	n	n	n	n
CNC(=O)C(=O)Nc1ccc2c(c1)N(S(=O)(=O)c1cccs1)CCC2	n	n	n	53.8	n	n	n	n
C/C(N)=C(/C#N)C(=O)CSc1nnc(Nc2cccc(C)c2)s1	n	n	n	64.0	n	n	74.3	n	Scp1 DSF=n
O=C(N/N=C/c1cn(-c2ccccc2)nc1-c1ccc2c(c1)OCCO2)c1ccncc1	n	n	n	75.2	n	n	57.2	n	Scp1 DSF=n
O=C(NC1CC1)c1sc2cc([N+](=O)[O-])ccc2c1Cl	n	n	n	n	n	n	x	x
CN(C)CCNC(=O)c1cccc2[nH]c(-c3ccncc3)nc12	n	n	n	n	n	n	x	x
CCOC(=O)CN1C(=O)N[C@H](c2ccc(Br)cc2)C(C(C)=O)=C1C	n	n	n	76	n	n	n	n
Cc1ccc(S(=O)(=O)N2CCCCC2)cc1C(=O)Nc1cccnc1	n	n	n	53	n	n	51	n	Scp1 DSF=n
CCOC(=O)[C@@H]1[C@H]2COc3ccccc3[C@H]2N2C(=O)N(c3cccc(F)c3)C(=O)[C@]12C	n	n	n	n	n	n	x	x
C/C(=N\Nc1ccc(Cl)c(C(=O)O)c1)c1ccc[nH]1	n	n	n	72.7	n	n	58.5	n	Scp1 DSF=17.0
SMILES	DNMT1 block	HKDC1 inhibitor	STEP block	Scp-1 inhibitor	SUMO1 PPI mod	LMPTP block	Scp1 confirm	MG interference	others
COc1ccc2c(C(=O)c3ccc(C)cc3)n(CCCC(N)=O)[n+]([O-])c2c1	n	n	n	n	n	n	x	x
CSc1ccc(CCNC(=O)CSc2ccsc2[N+](=O)[O-])cc1	n	n	n	51.3	n	n	55.4	n	Scp1 DSF=7.5
CCOc1cc(-c2c(C#N)c(N)nc3c2CCc2ccccc2-3)ccc1O	n	n	n	n	n	n	x	x
COc1ccc(N2CCN(C(=O)Cc3ccc(S(=O)(=O)N4CCOCC4)s3)CC2)cc1	n	n	n	80.9	n	n	69.4	n	Scp1 DSF=n
COc1ccc(-n2c(Cc3cccn3C)nnc2SCC(=O)NCc2ccc(F)cc2)cc1	n	n	n	90.2	n	n	n	n
CCOn1c(=O)c(-c2cccc3ccccc23)[n+]([O-])c2ccccc21	n	n	n	57.7	n	n	n	n
COc1ccc(/C=C(\C#N)C(=O)Nc2ccc3[nH]c(=O)[nH]c3c2)cc1	n	n	n	111	n	n	66	n	Scp1 DSF=n
CCN(CC)S(=O)(=O)c1cccc(NC(=O)COC(=O)/C=C/c2ccco2)c1	n	n	n	n	n	n	x	x
CCOC(=O)C1=C(C)N=c2s/c(=C\c3cccc(OCC(=O)O)c3)c(=O)n2C1c1ccccc1OC (stereo not drawn)	n	n	n	60.9	n	n	33.1	n	Scp1 DSF=5.8
O=C1NC[C@H](CCCCN2C[C@H](Cc3ccc(O)cc3)N(CCc3ccc(O)cc3)C(=O)C2=O)N(Cc2ccccc2)C1=O	x	x	x	x	n	n	x	x
COc1ccc(NC(=O)C2(C)CCN2C2Cc3ccccc3C2)cc1OC (stereo not drawn)	n	x	n	x	n	n	x	x
CCc1ccccc1NC(=O)C1CCCN1S(=O)(=O)c1ccc2c(c1)n(C)c(=O)c(=O)n2C (stereo not drawn)	n	n	n	n	n	n	x	x
CC(Nc1ccc(F)cc1)=[N+](C)CCNS(=O)(=O)c1ccc(Cl)cc1	n	n	n	102.8	n	n	88.7	n	Scp1 DSF=n
CCN(CC)S(=O)(=O)c1ccc(O)c(C(=O)OCC(=O)N2CCCC2)c1	n	n	n	52.7	n	n	n	n
COc1ccccc1N1CCN(C(=O)c2ccc3noc(-c4ccccc4)c3c2)CC1	n	x	n	x	n	n	x	x
CC[C@@H](NC(=O)[C@@H](Cc1ccccc1)NC(=O)CC[C@H]1O[C@@H](n2ccc(=O)[nH]c2=O)[C@H](O)[C@@H]1O)c1ccccc1	n	x	n	x	n	n	x	x
Cn1c(NC(=O)Cc2cccc3ccccc23)cc(=O)n(C)c1=O	n	n	n	n	n	n	n	n
CSc1ncnc2c1ncn2CCCNCc1ccc(C)o1	n	x	n	x	n	n	x	x

Screens (PubChem)
